Assay results as given in ChEMBL document CHEMBL3091313, “Amino acids derived benzoxazepines: design, synthesis and antitumor activity” (Bioorg Med Chem Lett, 2013).
Calls of active or inactive are those of the source. No cut-off for these calls is given here.

Experiments:
MDA-MB-231 [1] = test: Cell cycle arrest in human MDA-MB-231 cells assessed as accumulation at S phase at 1 uM after 24 hrs using propidium iodide staining by flow cytometry (reference value: 28.59 %); type: functional
MDA-MB-231 [2] = test: Cell cycle arrest in human MDA-MB-231 cells assessed as accumulation at G1 phase at 1 uM after 24 hrs using propidium iodide staining by flow cytometry (reference value: 52.67 %); type: functional
MDA-MB-231 [3] = test: Cell cycle arrest in human MDA-MB-231 cells assessed as apoptosis at 1 uM after 24 hrs using propidium iodide staining by flow cytometry (reference value: 0.10 %); type: functional
MCF7 [4] = test: Induction of apoptosis in human MCF7 cells assessed as phosphatidylserine exposure after 24 hrs using annexin V/PI staining by flow cytometry; type: functional, cell-based
In short: (§1)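 MCF-7 cells were exposed to vehicle or the indicated compound concentrations for 24 h. Phosphatidylserine exposure was then measured by flow cytometry after staining with FITC-labelled Annexin V and propidium iodide. Apoptotic cell fractions were read from dot plots relative to vehicle.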

MCF7 [5] = test: Induction of apoptosis in human MCF7 cells assessed as DNA fragmentation after 24 hrs by ELISA; type: functional, cell-based
In short: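 MCF-7 cells were treated with compound, with 4-OHT alongside. DNA fragmentation was quantified after 24 h and expressed relative to a positive control set at 100%. Data are mean ± SEM of three independent experiments.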

MCF7 [6] = test: Induction of apoptosis in human MCF7 cells assessed as late apoptotic cells at 5 uM after 24 hrs using annexin V/PI staining by flow cytometry (reference value: 6.46 %); type: functional; in short: as §1
MCF7 [7] = test: Induction of apoptosis in human MCF7 cells assessed as early apoptotic cells at 5 uM after 24 hrs using annexin V/PI staining by flow cytometry (reference value: 3.19 %); type: functional
MCF7 [8] = test: Induction of apoptosis in human MCF7 cells assessed as late apoptotic cells at 3 uM after 24 hrs using annexin V/PI staining by flow cytometry (reference value: 6.46 %); type: functional; in short: as §1
MCF7 [9] = test: Induction of apoptosis in human MCF7 cells assessed as late apoptotic cells at 1 uM after 24 hrs using annexin V/PI staining by flow cytometry (reference value: 6.46 %); type: functional; in short: as §1
MCF7 [10] = test: Induction of apoptosis in human MCF7 cells assessed as early apoptotic cells at 1 uM after 24 hrs using annexin V/PI staining by flow cytometry (reference value: 3.19 %); type: functional
MDA-MB-231 [11] = test: Antiproliferative activity against human MDA-MB-231 cells after 72 hrs by MTT assay; type: functional, cell-based; details: MDA-MB-231, 72 h
In short: (§2)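 MCF-7 (ER+ve) and MDA-MB-231 (ER-ve) breast cancer cells were exposed to compound or vehicle. Viability was read by MTT and expressed as % cell death versus vehicle, with 4-hydroxytamoxifen as positive control. IC50 came from three independent experiments, each in triplicate.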

MDA-MB-231 [12] = test: Antiproliferative activity against human MDA-MB-231 cells after 48 hrs by MTT assay; type: functional, cell-based; details: MDA-MB-231, 48 h; in short: as §2
MCF7 [13] = test: Antiproliferative activity against human MCF7 cells after 72 hrs by MTT assay; type: functional, cell-based; details: MCF7, 72 h; in short: as §2
MCF7 [14] = test: Antiproliferative activity against human MCF7 cells after 48 hrs by MTT assay; type: functional, cell-based; details: MCF7, 48 h; in short: as §2
Vero = test: Cytotoxicity against african green monkey Vero cells after 24 hrs by MTT assay; type: cell-based; details: chlorocebus sabaeus
In short: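 Vero, HEK-293 and primary rat calvarial osteoblasts were given vehicle or a range of concentrations for 24 h. Cell death was expressed as % relative to vehicle.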

MDA-MB-231 [15] = test: Antiproliferative activity against human MDA-MB-231 cells after 24 hrs by MTT assay; type: functional, cell-based; details: MDA-MB-231, 24 h; in short: as §2
Mus musculus = test: Toxicity in human MCF7 cells xenografted athymic nude mouse assessed as change in body weight at 16 mg/kg/day, po for 21 days measured up to 21 days relative to vehicle-treated control; type: organism-based; design: route oral; details: in vivo, 504 h
MCF7 [16] = test: Antitumor activity against human MCF7 cells xenografted in athymic nude mouse assessed as reduction in tumor volume at 16 mg/kg/day, po for 21 days measured after 21 days relative to control; type: functional; design: scale not given: the % may be the effect or the level left
MCF7 [17] = test: Induction of apoptosis in human MCF7 cells assessed as reduction in cell viability at 5 uM after 24 hrs by MTT assay in presence of zVAD-FMK; type: functional, cell-based
MCF7 [18] = test: Induction of apoptosis in human MCF7 cells assessed as increase in Bax/Bcl2 ratio at 5 uM after 6 to 24 hrs by immunoblotting method; type: functional, cell-based
MCF7 [19] = test: Induction of apoptosis in human MCF7 cells assessed as reduction in mitochondrial membrane potential at 1 to 5 uM after 12 hrs by Jc-1 staining-based flow cytometry; type: functional, cell-based
MCF7 [20] = test: Induction of apoptosis in human MCF7 cells assessed as caspase-9 cleavage at 5 uM after 6 hrs by immunoblotting method; type: functional, cell-based
MCF7 [21] = test: Induction of apoptosis in human MCF7 cells assessed as caspase-8 cleavage at 5 uM after 6 hrs by immunoblotting method; type: functional, cell-based
MCF7 [22] = test: Cell cycle arrest in human MCF7 cells assessed as decrease in cyclin D1 protein level at 5 uM after 12 to 24 hrs by immunoblotting method; type: functional, cell-based
MCF7 [23] = test: Cell cycle arrest in human MCF7 cells assessed as increase in p27 protein level at 5 uM after 12 to 24 hrs by immunoblotting method; type: functional, cell-based
MCF7 [24] = test: Cell cycle arrest in human MCF7 cells assessed as decrease in cyclin D1 mRNA level at 1 to 5 uM after 12 hrs by QRT-PCR method; type: functional, cell-based
MCF7 [25] = test: Cell cycle arrest in human MCF7 cells assessed as increase in p27 mRNA level at 1 to 5 uM after 12 hrs by QRT-PCR method; type: functional, cell-based
MCF7 [26] = test: Cell cycle arrest in human MCF7 cells assessed as increase in p21 mRNA level at 1 to 5 uM after 12 hrs by QRT-PCR method; type: functional, cell-based
MCF7 [27] = test: Cell cycle arrest in human MCF7 cells assessed as accumulation at G1 phase at 5 uM after 24 hrs using propidium iodide staining by flow cytometry (reference value: 67.73 %); type: functional
MCF7 [28] = test: Cell cycle arrest in human MCF7 cells assessed as apoptosis at 5 uM after 24 hrs using propidium iodide staining by flow cytometry (reference value: 0.06 %); type: functional
MCF7 [29] = test: Cell cycle arrest in human MCF7 cells assessed as accumulation at S phase at 3 uM after 24 hrs using propidium iodide staining by flow cytometry (reference value: 24.81 %); type: functional
MCF7 [30] = test: Cell cycle arrest in human MCF7 cells assessed as accumulation at G1 phase at 3 uM after 24 hrs using propidium iodide staining by flow cytometry (reference value: 67.73 %); type: functional
MCF7 [31] = test: Cell cycle arrest in human MCF7 cells assessed as apoptosis at 3 uM after 24 hrs using propidium iodide staining by flow cytometry (reference value: 0.06 %); type: functional
MCF7 [32] = test: Cell cycle arrest in human MCF7 cells assessed as accumulation at S phase at 1 uM after 24 hrs using propidium iodide staining by flow cytometry (reference value: 24.81 %); type: functional
MCF7 [33] = test: Cell cycle arrest in human MCF7 cells assessed as accumulation at G2 phase at 1 uM after 24 hrs using propidium iodide staining by flow cytometry (reference value: 7.46 %); type: functional
MDA-MB-231 [34] = test: Cell cycle arrest in human MDA-MB-231 cells assessed as accumulation at G2 phase at 5 uM after 24 hrs using propidium iodide staining by flow cytometry (reference value: 18.75 %); type: functional

`Cc1ccc(S(=O)(=O)N2Cc3ccccc3OC[C@@H]2Cc2ccc(OCCN3CCCCCC3)cc2)cc1.Cl` gave an Activity (MDA-MB-231 [1]) of 24.81%, an Activity (MDA-MB-231 [2]) of 67.73% and an Activity (MDA-MB-231 [3]) of 0.6%. For the same compound, the Activity (MCF7 [4]) was “Dose-dependent effect”, the Activity (MCF7 [5]) was “Dose-dependent effect” and the Activity (MCF7 [6]) was 35.77%. For the same compound, the Activity (MCF7 [7]) was 42.51%, the Activity (MCF7 [8]) was 25.59% and the Activity (MCF7 [9]) was 20.15%. It also gave an Activity (MCF7 [10]) of 15.13%, an IC50 (MDA-MB-231 [11]) of 4.6 µM and an IC50 (MDA-MB-231 [12]) of 5.45 µM. For the same compound, the IC50 (MCF7 [13]) was 1.83 µM, the IC50 (MCF7 [14]) was 3.55 µM and the Activity (Vero) was “Non-toxic”. For the same compound, the IC50 (MDA-MB-231 [15]) was 7.2 µM, the Activity (Mus musculus) was “Non-toxic” and the Activity (MCF7 [16]) was 50%. For the same compound, the Activity (MCF7 [17]) was “Active”, the Activity (MCF7 [18]) was “Active” and the Activity (MCF7 [19]) was “Active”. The Activity (MCF7 [20]) was “Active”, the Activity (MCF7 [21]) was “Active” and the Activity (MCF7 [22]) was “Active”. For the same compound, the Activity (MCF7 [23]) was “Active”, the Activity (MCF7 [24]) was “Active” and the Activity (MCF7 [25]) was “Active”. The Activity (MCF7 [26]) was “Active”, the Activity (MCF7 [27]) was 86.22% and the Activity (MCF7 [28]) was 2.86%. For the same compound, the Activity (MCF7 [29]) was 6.18%, the Activity (MCF7 [30]) was 86.96% and the Activity (MCF7 [31]) was 0.52%. For the same compound, the Activity (MCF7 [32]) was 18.93%, the Activity (MCF7 [33]) was 6.97% and the Activity (MDA-MB-231 [34]) was 6.48%.
